# Results from ChEMBL document CHEMBL1138322 (J Med Chem, 2007).
# The source made the active and inactive calls. The rule behind the calls is not given here.
# How the values were obtained:
# [1] = target: Cytochrome P450 2C9 (Homo sapiens, UniProt P11712); assay: Inhibition of CYP2C9 in human liver microsomes; format: ADME, Microsome
# [2] = Cmax in mouse at 1 mg/kg, iv or 2 mg/kg, po; format: ADME, organism-based; details: in vivo
# How it was run: (§1)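 Mouse PK. Intravenous dose 1 mg/kg and oral dose 2 mg/kg, both given in DMSO/PEG400/water (5:40:55 v:v:v).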
# [3] = Oral bioavailability in mouse at 2 mg/kg, po; format: ADME, organism-based; details: in vivo; how it was run: as §1
# [4] = target: T1, Cytochrome P450 2C8 (Homo sapiens, UniProt P10632); assay: Inhibition of CYP2C8 in human liver microsomes; format: ADME, Microsome
# T1 sequence (P10632 whole entry): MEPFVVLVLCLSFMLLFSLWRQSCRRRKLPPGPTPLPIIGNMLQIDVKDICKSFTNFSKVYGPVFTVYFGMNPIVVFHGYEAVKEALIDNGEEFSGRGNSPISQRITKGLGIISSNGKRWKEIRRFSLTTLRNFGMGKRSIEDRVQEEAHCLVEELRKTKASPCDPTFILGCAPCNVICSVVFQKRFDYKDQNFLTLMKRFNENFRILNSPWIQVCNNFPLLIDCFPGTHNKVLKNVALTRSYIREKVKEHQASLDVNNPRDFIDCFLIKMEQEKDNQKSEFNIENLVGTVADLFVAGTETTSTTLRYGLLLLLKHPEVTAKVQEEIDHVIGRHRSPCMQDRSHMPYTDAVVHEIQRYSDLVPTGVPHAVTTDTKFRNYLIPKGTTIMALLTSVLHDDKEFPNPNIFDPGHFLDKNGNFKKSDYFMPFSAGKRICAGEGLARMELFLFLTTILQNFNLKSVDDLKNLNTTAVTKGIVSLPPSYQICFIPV
# How it was run: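 Human liver microsome CYP2C8 inhibition with taxol as substrate and montelukast as positive control; IC50 reported.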
# [5] = Volume of distribution at steady state in mouse at 1 mg/kg, iv or 2 mg/kg, po; format: ADME, organism-based; details: in vivo, read-out: Vdss; how it was run: as §1
# [6] = Half life in mouse at 1 mg/kg, iv or 2 mg/kg, po; format: ADME, organism-based; details: in vivo; how it was run: as §1
# [7] = Clearance in mouse at 1 mg/kg, iv or 2 mg/kg, po; format: ADME, organism-based; details: in vivo; how it was run: as §1
# [8] = target: T2, Hydroxycarboxylic acid receptor 2 (Mus musculus, UniProt Q9EP66); assay: Agonist activity at mouse GPR109A by [35S]GTP-gamma-S binding assay; format: functional
# T2 sequence (Q9EP66 whole entry): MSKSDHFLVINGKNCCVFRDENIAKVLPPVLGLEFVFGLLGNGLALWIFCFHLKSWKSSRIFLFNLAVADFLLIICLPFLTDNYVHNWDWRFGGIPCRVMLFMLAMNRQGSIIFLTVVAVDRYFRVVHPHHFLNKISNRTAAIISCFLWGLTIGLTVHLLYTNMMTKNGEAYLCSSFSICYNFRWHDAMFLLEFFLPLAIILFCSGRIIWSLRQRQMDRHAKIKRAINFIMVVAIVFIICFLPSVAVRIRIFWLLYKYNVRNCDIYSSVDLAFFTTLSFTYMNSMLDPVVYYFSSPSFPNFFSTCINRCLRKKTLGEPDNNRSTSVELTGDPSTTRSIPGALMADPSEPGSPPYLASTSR
# [9] = test system: Mus musculus; assay: Reduction of plasma free fatty acid levels in po dosed mouse after 15 mins; format: functional, organism-based; details: for ED50: po
# How it was run: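 Mice dosed orally. Plasma free fatty acids and plasma compound level both measured at 15 min post-dosing.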
# [10] = test system: Mus musculus; assay: Vasodilation effect in mouse ear at 100 mg/kg, ip; format: functional, organism-based; parameters: dose 100 mg/kg
# How it was run: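 Flushing model in mice. Compound given i.p. in 5% DMSO/40% PEG400/55% water. Vasodilation read as the change in ear blood perfusion by laser Doppler flowmetry.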
# [11] = test system: Adipocyte; assay: Inhibition of lipolysis in human adipocytes; format: functional, cell-based
# How it was run: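 Inhibition of lipolysis in human adipocytes, read as reduction of free fatty acid release.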
# [12] = Plasma concentration in mouse at 100 mg/kg, ip after 15 mins; format: ADME, organism-based; parameters: dose 100 mg/kg, route intraperitoneal
# How it was run: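 After an i.p. dose in the mouse ear vasodilation study, plasma compound level measured at 15 min post-dose.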
# [13] = target: T2, Hydroxycarboxylic acid receptor 2; assay: Displacement of [3H]niacin from mouse GPR109A
# [14] = Therapeutic index, ratio of vasodilating effect to IC50 for FFA reduction in mouse; format: organism-based; details: in vivo
# How it was run: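 Mouse ear vasodilation (flushing) measured as the change in blood perfusion by laser Doppler flowmetry after i.p. dosing in 5% DMSO/40% PEG400/55% water, with plasma drug level taken post-dose. Plasma FFA reduction was measured after p.o. dosing, with compound and FFA plasma levels at 15 min. TI = minimum plasma level inducing flushing ÷ in vivo IC50 for FFA reduction.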
# [15] = test system: Mus musculus; assay: Drug level in mouse at 10 mg/kg, po; details: read-out: Activity, in vivo
# [16] = Plasma concentration in mouse at 3 mg/kg, ip after 5 mins
# Cytochrome P450 2C9, sequence (P11712 whole entry): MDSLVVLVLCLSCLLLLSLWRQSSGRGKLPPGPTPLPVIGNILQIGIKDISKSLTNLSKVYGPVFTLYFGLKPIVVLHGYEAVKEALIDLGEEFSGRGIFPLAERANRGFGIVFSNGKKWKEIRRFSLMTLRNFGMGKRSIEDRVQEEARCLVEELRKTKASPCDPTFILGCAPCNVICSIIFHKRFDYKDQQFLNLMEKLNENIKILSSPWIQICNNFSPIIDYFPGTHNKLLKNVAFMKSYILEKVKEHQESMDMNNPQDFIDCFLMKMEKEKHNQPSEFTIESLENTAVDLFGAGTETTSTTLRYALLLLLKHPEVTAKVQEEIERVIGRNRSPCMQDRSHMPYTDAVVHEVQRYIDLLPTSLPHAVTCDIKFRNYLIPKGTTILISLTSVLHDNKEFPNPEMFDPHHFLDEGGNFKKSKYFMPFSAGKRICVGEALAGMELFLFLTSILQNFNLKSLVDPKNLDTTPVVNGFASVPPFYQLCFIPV
Compound,IC50 [1],Cmax [2],bioavailability [3],IC50 [4],Vd [5],half-life [6],clearance [7],EC50 [8],IC50 [9],ED50 [9],Activity [10],IC50 [11],concentration at […] [12],IC50 [13],selectivity ratio [14],concentration [15],concentration at 5 min [16]
O=C(CCc1cnc(-c2ccc(O)cc2Cl)s1)Nc1ccccc1C(=O)O,2.8 µM,2100 nM,37%,1.2 µM,0.37 L/kg,1.6 h,7.3 mL/min/kg,–,–,–,–,–,–,–,–,–,–
O=C(CCc1nc(-c2ccc(O)cc2)no1)Nc1ccccc1C(=O)O,–,120 nM,6%,–,1.66 L/kg,1.3 h,34 mL/min/kg,1.6 µM,6.9 µM,9 mg/kg,inactive,0.03 µM,490000 nM,0.46 µM,> 70,–,–
Cc1c(CCC(=O)Nc2ccccc2C(=O)O)cnn1-c1ccc(O)cc1,15 µM,30 nM,2.5%,19 µM,0.88 L/kg,1.1 h,26 mL/min/kg,–,–,–,–,0.04 µM,–,–,–,–,–
O=C(CCc1ncc(-c2ccc(O)cn2)s1)Nc1ccccc1C(=O)O,4.2 µM,–,–,9.3 µM,–,–,–,–,–,–,–,–,–,–,–,–,–
O=C(CCc1ccc(-c2ccc(O)cc2Cl)cc1)Nc1ccccc1C(=O)O,< 0.4 µM,960 nM,5%,< 0.4 µM,0.35 L/kg,2 h,18 mL/min/kg,–,–,–,–,–,–,–,–,–,–
O=C(CCc1ccc(-c2ccc(O)cn2)cc1)Nc1ccccc1C(=O)O,1.6 µM,5000 nM,57%,8.9 µM,0.11 L/kg,5.3 h,0.38 mL/min/kg,–,–,–,–,–,–,–,–,–,–
O=C(CCc1cnc(-c2ccc(O)cn2)s1)Nc1ccccc1C(=O)O,5.7 µM,520 nM,27%,20.3 µM,0.62 L/kg,2.2 h,8.5 mL/min/kg,–,–,–,–,–,–,–,–,–,–
O=C(O)c1cccnc1 [NIACIN],–,–,–,–,–,–,–,–,–,8 mg/kg,–,–,–,–,–,20000 nM,18000 nM
O=C(CCc1nc(-c2ccc(O)cn2)no1)Nc1ccccc1C(=O)O,> 100 µM,–,–,> 100 µM,–,–,–,–,–,–,–,0.005 µM,–,–,–,–,–
